Among the data in ChEMBL document CHEMBL3232807, “Genomics-guided discovery of endophenazines from Kitasatospora sp. HKI 714” (2014) are MIC values, retold here.

One may read the MIC as the lowest concentration found to suppress growth.

In brackets after ≈: the same amount, converted by molar mass.

Holding throughout (type): functional
In one experiment the test system is Mycolicibacterium vaccae. Description: Antimicrobial activity against Mycobacterium vaccae IMET 10670 by broth dilution method. In a few lines: (§1)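 MIC was determined by broth dilution following the NCCLS standard method.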
The subject of another experiment is Mycolicibacterium aurum. The experiment can be described thus: Antimicrobial activity against Mycobacterium aurum SB 66 by broth dilution method. In a few lines:
as §1
A general note: In broth dilution the organism is exposed to a series of concentrations in liquid medium.

The subject of experiment [1] is Mycolicibacterium smegmatis. Description: Antimicrobial activity against Mycobacterium smegmatis SG 987 by broth dilution method. In a few lines:
as §1

For experiment [2], the system named is Mycolicibacterium fortuitum. Description: Antimicrobial activity against Mycobacterium fortuitum IMET 10667 by broth dilution method. In a few lines:
as §1

The next experiment relates to Staphylococcus aureus. Description: Antimicrobial activity against methicillin-resistant Staphylococcus aureus SG 511 by broth dilution method. The essentials: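 MIC was determined by broth dilution following NCCLS guidelines, using S. aureus SG 511 (MRSA).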
The test system of experiment [3] is Mycobacterium avium complex sp. The experiment can be described thus: Antimicrobial activity against Mycobacterium avium complex by BACTEC radiometric assay.
The test system of experiment [4] is Mycobacterium tuberculosis. The experiment can be described thus: Antimicrobial activity against Mycobacterium tuberculosis by BACTEC radiometric assay.

On to `O=C(O)c1cn(C2CC2)c2cc(N3CCNCC3)c(F)cc2c1=O` [CIPROFLOXACIN], for which the MIC in the experiment with Mycolicibacterium vaccae was determined as 0.1 µg/mL (≈ 0.302 µM); against Mycolicibacterium aurum, 0.1 µg/mL (≈ 0.302 µM); in experiment [1], 0.78 µg/mL (≈ 2.35 µM); in experiment [2], 0.1 µg/mL (≈ 0.302 µM); against Staphylococcus aureus, 12.5 µg/mL (≈ 37.7 µM).

On to `O=C(O)c1cccc2nc3ccccc3nc12` [PHENAZINE-1-CARBOXYLIC ACID], for which the MIC amounted to 25 µg/mL (≈ 111 µM) against Mycolicibacterium vaccae; 50 µg/mL (≈ 223 µM) with Mycolicibacterium aurum; 50 µg/mL (≈ 223 µM) in experiment [1]; 50 µg/mL (≈ 223 µM) in experiment [2]; 100 µg/mL (≈ 446 µM) against Staphylococcus aureus.

For `C/C(=C\Cc1cccc2nc3cccc(C(=O)O)c3nc12)CO`, the MIC amounted to 25 µg/mL (≈ 81.1 µM) against Mycolicibacterium vaccae; 25 µg/mL (≈ 81.1 µM) against Mycolicibacterium aurum; 50 µg/mL (≈ 162 µM) in experiment [1]; 25 µg/mL (≈ 81.1 µM) in experiment [2]; 100 µg/mL (≈ 324 µM) in the experiment with Staphylococcus aureus.

Regarding `O=C(O)c1cccc2c1Nc1ccccc1N2C(=O)CO`, the MIC in the experiment with Mycolicibacterium vaccae is 25 µg/mL (≈ 87.9 µM); against Mycolicibacterium aurum it was 50 µg/mL (≈ 176 µM); in experiment [1] it was 50 µg/mL (≈ 176 µM); in experiment [2] it was 50 µg/mL (≈ 176 µM); against Staphylococcus aureus, 100 µg/mL (≈ 352 µM).

`CC(C)/N=c1\cc2n(-c3ccc(Cl)cc3)c3ccccc3nc-2cc1Nc1ccc(Cl)cc1` [CLOFAZIMINE]: the MIC in experiment [3] and in experiment [4] was 0.12 µg/mL (≈ 0.253 µM) in each case.

`CC(C)(O)/C=C/c1cccc2nc3cccc(C(=O)O)c3nc12`: the minimum inhibitory concentration (MIC) was 25 µg/mL (≈ 81.1 µM) in the experiment with Mycolicibacterium vaccae; 25 µg/mL (≈ 81.1 µM) against Mycolicibacterium aurum; 50 µg/mL (≈ 162 µM) in experiment [1]; 25 µg/mL (≈ 81.1 µM) in experiment [2]; 100 µg/mL (≈ 324 µM) in the experiment with Staphylococcus aureus.
